Laboratory results from article PMC11303814 (Nature Communications, 2024).
Residue numbers refer to the chain shown, from its start.

How the values were obtained:
Assay in all cases: TEVC deactivation time
Assay type in all cases: cell-based
rP2X7-R125A/I214A = biological target: T1, rP2X7-R125A/I214A (Rattus norvegicus, UniProt Q64663, I214A/R125A); settings: after 100 μM ATP or 10 μM BzATP
T1 sequence (Q64663 1-595 R125A/I214A): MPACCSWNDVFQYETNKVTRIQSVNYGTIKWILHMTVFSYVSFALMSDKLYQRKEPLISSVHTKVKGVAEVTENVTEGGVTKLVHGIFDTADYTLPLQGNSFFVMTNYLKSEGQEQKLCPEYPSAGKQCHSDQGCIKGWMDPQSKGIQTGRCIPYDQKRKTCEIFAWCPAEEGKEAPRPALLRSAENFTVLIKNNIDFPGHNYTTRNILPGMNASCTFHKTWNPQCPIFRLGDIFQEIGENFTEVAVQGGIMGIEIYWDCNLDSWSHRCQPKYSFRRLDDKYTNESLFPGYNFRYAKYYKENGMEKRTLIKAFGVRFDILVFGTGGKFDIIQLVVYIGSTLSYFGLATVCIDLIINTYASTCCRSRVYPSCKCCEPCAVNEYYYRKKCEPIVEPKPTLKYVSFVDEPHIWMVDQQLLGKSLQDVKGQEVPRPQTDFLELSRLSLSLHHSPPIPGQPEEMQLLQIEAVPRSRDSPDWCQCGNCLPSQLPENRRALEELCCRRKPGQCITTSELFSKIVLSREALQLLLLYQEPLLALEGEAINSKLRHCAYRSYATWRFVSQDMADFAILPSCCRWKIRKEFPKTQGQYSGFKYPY
Outline: (§1)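 Xenopus oocytes injected with 50 nL of 10 ng/µL mutant rP2X7 mRNA, expressed ~20 h, clamped in pH 7.4 HEPES buffer with 0.1 mM flufenamic acid and EDTA. Currents were evoked by 100 µM ATP or 10 µM BzATP. τ is the time for current to return to 63% of baseline after agonist removal, from a one- or two-phase decay fit. Done in triplicate over first to third applications per oocyte; mean ± SD.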

rP2X7-R125A/Q143A = biological target: T2, rP2X7-R125A/Q143A (Rattus norvegicus, UniProt Q64663, Q143A/R125A); settings: after 100 μM ATP or 10 μM BzATP
T2 sequence (Q64663 1-595 R125A/Q143A): T1 sequence (Q64663 1-595 R125A/I214A) with Q143A, A214I
Outline: as §1

rP2X7-R125A/Q143A/I214A = biological target: T3, rP2X7-R125A/Q143A/I214A (Rattus norvegicus, UniProt Q64663, I214A/Q143A/R125A); settings: after 100 μM ATP or 100 μM BzATP
T3 sequence (Q64663 1-595 R125A/Q143A/I214A): T1 sequence (Q64663 1-595 R125A/I214A) with Q143A
Outline: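 Triple-mutant rP2X7 was expressed ~20 h in Xenopus oocytes (50 nL of 10 ng/µL mRNA) and recorded by TEVC in pH 7.4 HEPES buffer containing flufenamic acid. Deactivation followed 100 µM ATP or 100 µM BzATP. τ is the time to 63% return to baseline after washout, from a one- or two-phase decay fit. Triplicate over first to third applications per oocyte; mean ± SD.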

rP2X7-Q143A/I214A = biological target: T4, rP2X7-Q143A/I214A (Rattus norvegicus, UniProt Q64663, I214A/Q143A); settings: after 100 μM ATP or 10 μM BzATP
T4 sequence (Q64663 1-595 Q143A/I214A): T1 sequence (Q64663 1-595 R125A/I214A) with A125R, Q143A
Outline: as §1

deactivation lifetime τ (rP2X7-R125A/I214A) [s]	deactivation lifetime τ (rP2X7-R125A/Q143A) [s]	deactivation lifetime τ (rP2X7-R125A/Q143A/I214A) [s]	deactivation lifetime τ (rP2X7-Q143A/I214A) [s]	Molecule
23 ± 13	2.5 ± 1.1	3.7 ± 0.7	4.3 ± 1.7	BzATP
3.7 ± 0.8	1.8 ± 0.1	2.4 ± 0.8	2.9 ± 1.0	Nc1ncnc2c1ncn2[C@@H]1O[C@H](COP(=O)(O)OP(=O)(O)OP(=O)(O)O)[C@@H](O)[C@H]1O [ATP]
